Assay results published in BindingDB's records for doi:10.1021/np900192r (Cnrs, 2009).

target: Bcl-2-like protein 1 (Homo sapiens, UniProt Q07817); experiment: Binding affinity to Bcl-xL by fluorescein-labeled Bak-BH3 peptide competition binding assay
Outline: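 Fluorescence polarization competition on Bcl-xL against a fluorescein-tagged Bak BH3-domain peptide as the reference ligand. Ki is the dissociation constant at equilibrium with the reference ligand. Unlabeled Bak(BH3) peptide and a substituted terphenyl derivative served as positive controls. Bcl-xL values are from duplicate runs.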

Bcl-2-like protein 1, sequence (Q07817 whole entry): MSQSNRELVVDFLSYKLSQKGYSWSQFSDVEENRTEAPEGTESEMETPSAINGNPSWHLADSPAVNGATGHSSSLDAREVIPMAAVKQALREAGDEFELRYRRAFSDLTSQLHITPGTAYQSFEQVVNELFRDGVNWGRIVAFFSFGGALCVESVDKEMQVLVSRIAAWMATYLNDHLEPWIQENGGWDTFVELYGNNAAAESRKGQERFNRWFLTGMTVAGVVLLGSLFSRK

Ki [µM]	Structure (SMILES)
> 100	CC(=O)O[C@@H]1[C@@H](OC(C)=O)[C@@H](O)[C@H](OC[C@]2(C)[C@@H](OC(C)=O)C[C@H](O)[C@]3(C)[C@H]4CC=C5[C@H]6C[C@](C)(C(=O)O)CC[C@]6(C)CC[C@@]5(C)[C@]4(C)CC[C@@H]23)O[C@H]1C [23-O-[alpha-L-(3',4'-Diacetylrhamnopyranosyl]-3beta-acetylimberbic acid]
> 100	COC(=O)[C@]1(C)CC[C@]2(C)CC[C@]3(C)C(=CC[C@@H]4[C@@]5(C)[C@@H](O)C[C@H](OC(C)=O)[C@@](C)(CO[C@@H]6O[C@@H](C)[C@H](OC(C)=O)[C@@H](O)[C@H]6O)[C@@H]5CC[C@]43C)[C@H]2C1 [23-O-[alpha-L-(4'-Acetylrhamnopyranosyl]-3beta-acetylimberbic acid 29-methyl ester]
> 100	CC(=O)O[C@@H]1[C@@H](O)[C@@H](O)[C@H](OC[C@]2(C)[C@@H](OC(C)=O)C[C@H](O)[C@]3(C)[C@H]4CC=C5[C@H]6C[C@](C)(C(=O)O)CC[C@]6(C)CC[C@@]5(C)[C@]4(C)CC[C@@H]23)O[C@H]1C [23-O-[alpha-L-(4'-Acetylrhamnopyranosyl]-3beta-acetylimberbic acid]
